# Avidin bead fluor = compound fluoresces at 488/530 nm on avidin beads. fluorescence (KMESF) at 10 µM. AID 1775. 220,000 compounds, 0.38% hits. compound fluorescence 488/530 nm, flow cytometry; hits give high values; in the data active = fluorescence above about 47
# ABCG2 inh = blocks JC-1 efflux by human ABCG2 transporter | inhibition, % at 6.6 µM | Q9UNQ0 | 190,000 compounds, 0.1% hits | IgMXP3 cells, flow cytometry;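 active = inhibition above 80%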
# Target sequence (Q9UNQ0 whole entry, looked up): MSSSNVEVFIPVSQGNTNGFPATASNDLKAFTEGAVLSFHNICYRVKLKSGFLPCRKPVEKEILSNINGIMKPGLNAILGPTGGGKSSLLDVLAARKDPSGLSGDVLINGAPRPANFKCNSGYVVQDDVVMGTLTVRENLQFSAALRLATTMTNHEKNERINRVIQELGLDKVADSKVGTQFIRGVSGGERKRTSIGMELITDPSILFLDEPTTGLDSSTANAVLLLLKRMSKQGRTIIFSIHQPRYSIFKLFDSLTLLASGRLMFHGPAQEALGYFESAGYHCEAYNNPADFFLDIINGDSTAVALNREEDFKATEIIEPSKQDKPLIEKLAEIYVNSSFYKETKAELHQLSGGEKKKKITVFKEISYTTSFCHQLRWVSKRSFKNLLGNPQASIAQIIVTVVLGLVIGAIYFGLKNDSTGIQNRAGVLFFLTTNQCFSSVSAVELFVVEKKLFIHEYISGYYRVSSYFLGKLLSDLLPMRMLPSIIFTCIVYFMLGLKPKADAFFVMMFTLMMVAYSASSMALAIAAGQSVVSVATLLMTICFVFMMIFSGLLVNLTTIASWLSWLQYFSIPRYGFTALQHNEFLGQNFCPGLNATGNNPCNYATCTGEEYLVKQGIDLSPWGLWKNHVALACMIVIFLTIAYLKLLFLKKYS
#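 Test system: IgMXP3 (ABCG2) plus far-red-tagged CCRF-Adr (ABCB1) cells / Amount: 3 million cells/mL in well / Reagent: JC-1 transporter substrate / Timing: 10 min compound exposure, 25 °C / Signal: flow cytometry, 530 nm JC-1 signal / Read-out: percent efflux inhibition, scaled nicardipine 100% to DMSO 0% / Benchmarks: nicardipine as high control, DMSO as low control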
# Lmaj promast = inhibitors of Leishmania major promastigote growth; Leishmania major promastigotes, resazurin fluorescence viability; inhibition, % at 10 µM; 200,000 compounds, 9% hits; AID 1063;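 note: promastigotes grown with compound for 44 hours at 28 °C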
# GSH fluor = compound fluoresces at 488/530 nm on GSH beads | fluorescence (KMESF) at 10 µM | 190,000 compounds, 0.25% hits | AID 1776 | GSH beads flow cytometry, compound fluorescence 488/530 nm; hits give high values; in the data active = fluorescence above about 89;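 note: glutathione beads carrying GST-tagged Bcl family fusion proteins plus one bare bead set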
# ABCB1 block = blocks JC-1 efflux by human ABCB1 transporter | CCRF-Adr cells, flow cytometry | inhibition, % at 6.6 µM | 190,000 compounds, 0.067% hits; in the data active = inhibition above about 40%;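 note: higher value means more JC-1 retained so stronger ABCB1 efflux block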
# PKD1 inh = blocks activity of human protein kinase D1; PKD1 kinase fluorescence polarization assay; 200,000 compounds, 0.056% hits; inhibition, % (no concentration beside the values)
# A number is an active result; 0 = inactive; - = no result shown; + = active, no number. Many of the other results were omitted from the sample, so hits are more common in it than they were. Cut-off read from the data, not from the text of the source, unless noted: active = inhibition above about 50%; inactive = the rest.
SMILES,Avidin bead fluor,ABCG2 inh,Lmaj promast,GSH fluor,ABCB1 block,PKD1 inh
Cc1ccc(C2=CSC3=NCCN23)c(C)c1,0,0,0,0,0,0
Cc1ccc(S(=O)(=O)NCc2ccc(C(=O)N3CCN(Cc4ccccc4)CC3)cc2)cc1,0,0,77,0,0,0
Cc1nc(-c2ccc(NC(=O)c3ccccc3C)cc2)cs1,0,0,50.3,0,0,0
CCC(C)(C)NC(=O)C(c1ccccc1)N(C(=O)c1csnn1)C1CC1 (centres undefined),0,0,0,0,0,0
COC(=O)c1ccccc1NC(=O)c1ccc(-c2ccccc2F)o1,0,0,0,0,0,0
NC(=O)c1ccc[n+](CC(=O)c2ccc(F)cc2)c1,0,-,-,-,-,-
CCSc1nnc(NC(=O)/C=C/c2ccc3c(c2)OCO3)s1,0,0,0,0,0,0
CSc1nc(N)nc(SC2C=CCCC2)c1C#N (centres undefined),0,0,0,0,0,0
COc1ccc(-c2cc(C(=O)Nc3c(C)nn(Cc4ccc(Cl)cc4)c3C)no2)cc1,50,0,0,0,0,0
Cn1cnnc1Sc1ccc(C(=O)NCCC23CC4CC(CC(C4)C2)C3)cc1[N+](=O)[O-],0,0,51,0,0,0
CCN1/C(=C/c2ccc3cc(C)ccc3[n+]2CC)Sc2ccccc21,0,+,100,0,-,0
O=C(c1ccc(-n2cccc2)cc1)N1CCN(Cc2ccccc2)CC1,0,0,75,0,0,0
COc1cc(/C=C/C(=O)c2c(O)cc(C)oc2=O)cc(OC)c1O,0,0,97,0,0,0
Nc1nc(F)cc(N2CCCCCC2)n1,0,0,0,0,0,0
Cc1nn(C2CCS(=O)(=O)C2)c(Cl)c1/C=C/C(=O)OCC(=O)Nc1ccccc1OC(F)F (centres undefined),0,0,51,0,0,0
CN1CCN(S(=O)(=O)c2ccc(Sc3nc4ccccc4[nH]3)c3nsnc23)CC1,0,0,100,0,0,0
O=S(=O)(c1ccc(Br)cc1)N1CCCN(Cc2ccccc2F)CC1,0,0,50.2,0,0,0
ON/C=N/C(=S)Nc1ncc(C(F)(F)F)cc1Cl,0,0,89.7,0,0,0
CCOC(=O)c1c(NC(=O)COC(=O)CNC(=O)c2ccco2)sc(C(C)=O)c1C,0,0,0,0,0,0
CCOC(=O)CSc1nc(C(C)(C)C)nc2ccccc12,0,0,0,0,0,0
S=C(Nc1ccccc1)N1N=C(c2cccs2)CC1c1cccs1 (centres undefined),0,0,74,0,0,0
CCOC(=O)c1cnc2c(C(=O)OC)cccc2c1NCc1ccco1,0,0,50.6,0,0,0
O=C(NCCCN1CCOCC1)c1cc2cc(Br)ccc2oc1=O,0,0,0,0,0,0
COc1ccc(Cc2noc(COc3ccc(Cl)cc3)n2)cc1,0,0,0,92,0,0
CCn1c(SCc2nc(-c3ccccc3)no2)nnc1-c1cccs1,0,0,0,0,0,0
SMILES,Avidin bead fluor,ABCG2 inh,Lmaj promast,GSH fluor,ABCB1 block,PKD1 inh
Cc1ccc(C(=O)N2CCC3(CC2)Oc2ccc(F)cc2C(=O)C32CC(c3cccnc3)=NO2)s1 (centres undefined),0,-,-,-,-,-
Cc1cc(C)c(N(C(=O)CN2C(=O)c3ccccc3S2(=O)=O)C(C(=O)NCC2CCCO2)c2ccc(F)cc2)c(C)c1 (centres undefined),0,0,69,0,0,0
COc1ccc(COc2cc(-c3cccc(OC)c3)nc3ccc(NC(=O)c4ccc(Cl)cc4)cc23)cc1,0,0,0,0,0,0
Nc1c2c(nc3ccccc13)CCCC2,0,0,0,0,0,0
COc1ccc(C(=O)/C=C/c2cn(CC(O)CN3CCN(C)CC3)c3ccccc23)cc1OC (centres undefined),0,-,-,-,-,-
Cc1ccc(S(=O)(=O)N2CCC(CN3C(=O)c4cccc5cccc(c45)C3=O)CC2)cc1,0,0,95.5,0,0,0
Cc1ccc(C(=O)OCC(=O)Nc2cc(F)ccc2F)cc1NC(=O)c1ccco1,0,0,88,0,0,0
Cc1ccc(NC(=O)[C@@H]2CCCN2S(=O)(=O)c2ccccc2C(F)(F)F)cc1S(=O)(=O)N1CCOCC1,0,0,98,0,0,0
Cc1ccc(C(=O)COc2cc(C)nc3nncn23)cc1,0,-,-,-,-,-
NC(=O)Cn1nnc(-c2ccc(NC(=O)c3ccc(F)cc3)cc2)n1,0,0,0,0,0,0
Cc1occc1-c1n[nH]c(=S)n1C,0,0,0,0,0,0
O=C(N/N=C/c1cc(Br)ccc1O)c1ccccc1Cl,0,0,98,0,0,0
O=C(CCl)N1CCN2C(=O)c3ccccc3C12c1ccc(Cl)cc1 (centres undefined),0,0,100.4,0,0,0
COc1cccc(NC(=S)N2CCCN(Cc3ccc(F)cc3)C2)c1,0,0,87,0,0,0
CCOc1ccc(CC(=O)N2CCN=C2SCc2ccc([N+](=O)[O-])cc2)cc1,0,0,0,0,0,0
O=C(CNC(=O)/C(=C\c1ccc(F)cc1)NC(=O)c1ccccc1)OCc1ccccc1,199,0,0,0,0,0
CCOC(=O)CSc1nc2cc3c(cc2cc1C#N)OCO3,0,0,0,0,0,0
Cc1sc2cc3c(c(C(=O)c4ccccc4)[n+]2c1C)-c1cccc2cccc-3c12,0,0,100,0,0,0
COc1ccc(CCNC(=O)c2ccc(CN3CCC(Cc4ccccc4)CC3)cc2)cc1OC,0,0,0,0,0,0
CCCN(CCC)CC(O)Cn1cc(/C=C/C(=O)c2ccccc2)c2ccccc21 (centres undefined),0,0,69,0,0,0
O=C(/C=C/c1c(Cl)cccc1Cl)Nc1ccncc1,0,0,98,0,0,0
O=C(Nc1ccccc1[N+](=O)[O-])C1(c2ccccc2)CCOCC1,202,0,0,0,0,0
CCN(Cc1ccccc1)C1CCN(Cc2ccc(SC)cc2)CC1,0,0,85,0,0,0
N=C1S/C(=C\c2ccco2)C(=O)N1c1nccs1,0,0,90.5,0,0,0
COc1cc(/C=C/C(=O)Nc2ccc(C(C)=O)cc2)cc(OC)c1OC,0,0,68.8,0,0,0
SMILES,Avidin bead fluor,ABCG2 inh,Lmaj promast,GSH fluor,ABCB1 block,PKD1 inh
O=C(OC(C(=O)Nc1cccc(C(F)(F)F)c1)c1ccccc1)C1CCCCC1 (centres undefined),0,0,0,0,0,0
CCCC(C)NC(=S)Nc1cc(C)cc(C)c1 (centres undefined),0,0,76.2,0,0,0
C=CCNc1nc(S(=O)Cc2ccc(C)cc2)nc2c1CCCC2 (centres undefined),0,0,0,0,0,0
Nc1nc(-c2ccco2)nn1C(=O)c1ccc([N+](=O)[O-])cc1,0,0,0,0,0,0
CN1CCN(c2nc(-c3ccncc3)nc3ccccc23)CC1,0,0,100,0,0,0
Sc1oc(-c2ccccc2)cc1C=Nc1ccccc1,0,0,0,0,0,0
O=C(NCc1ccco1)C(=O)NCC1OCCCN1S(=O)(=O)c1ccccc1 (centres undefined),0,0,0,0,0,0
CC(Cc1cccs1)NC(=O)Nc1ccccc1 (centres undefined),0,0,0,0,0,0
NC(=O)C1CCN(Cc2nc3cc(C(F)(F)F)ccc3c(=O)[nH]2)CC1,0,-,-,-,-,-
CCOC(=O)c1oc2ccc(S(=O)(=O)Nc3ccc4c(c3)n(C)c(=O)n4C)cc2c1C,0,0,0,0,0,0

# Screens: PubChem, several laboratories
